# T cruzi growth-1: T. cruzi proliferation inhibition; T. cruzi beta-gal in NIH3T3, GalScreen luminescence, 90 h; inhibition, % at 8.34 µM; 5.9% of 77,000 active;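 active = mean inhibition above about 93%, with at least 55% of replicates each passing it, limit read from the data, passing the limit was not always enough; inconclusive = only one of those two conditions holds; inactive = neither condition holds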
# GASC1 inh: inhibitors of human demethylase GASC-1 KDM4C; 0.15% of 96,000 active; GST-KDM4C 2-372, H3K9me3 peptide, LANCE TR-FRET; inhibition, % at 12.5 µM;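 active = mean replicate inhibition above about 25%, with at least 55% of replicates also reaching it, limit read from the data, passing the limit was not always enough; inconclusive = only one of those two conditions met; inactive = neither condition met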
# Target sequence (Q9H3R0 2-372 limits assumed): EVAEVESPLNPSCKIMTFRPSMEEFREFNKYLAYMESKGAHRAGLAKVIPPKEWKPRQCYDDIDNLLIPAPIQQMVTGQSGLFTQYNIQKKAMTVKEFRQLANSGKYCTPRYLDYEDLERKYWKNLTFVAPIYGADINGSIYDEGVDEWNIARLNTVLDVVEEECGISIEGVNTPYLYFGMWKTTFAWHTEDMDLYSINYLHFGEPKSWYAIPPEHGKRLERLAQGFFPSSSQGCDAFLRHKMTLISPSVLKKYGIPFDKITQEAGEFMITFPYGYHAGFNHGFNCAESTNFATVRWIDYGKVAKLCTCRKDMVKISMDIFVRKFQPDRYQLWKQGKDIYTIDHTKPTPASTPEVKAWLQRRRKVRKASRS
#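 Compound: one test concentration per compound; Material: GST-GASC-1 enzyme fragment 2-372; Amount: GASC-1 enzyme at 10 nM final in reaction; Also added: H3K9me3 peptide substrate, Fe(II), 2-oxoglutarate; Technique: LANCE TR-FRET; Times: 30 min demethylation and 1 h detection at room temperature.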
# IDH1 R132H inh: blocks human IDH1 R132H reductase activity; 0.18% of 70,000 active; diaphorase/resazurin fluorescence, 60 min; O75874; AID 624101; inhibition, % at 10 µM; in the data active = inhibition above about 34%; inconclusive = no clear call, values can overlap the other calls; inactive = below about 11%;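 also: 0% = DMSO and 100% = no enzyme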
# T cruzi growth-2: inhibitors of T. cruzi proliferation; shares compounds with T cruzi growth-1; T. cruzi beta-gal in NIH3T3, GalScreen luminescence, 90 h; 72% of 5,600 active; inhibition, % at 8.35 µM; AID 651739;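 active = mean replicate inhibition above about 95% and at least 55% of replicates individually reaching it, limit read from the data; inconclusive = only one of the two criteria is met; inactive = neither criterion is met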
# T cruzi growth-3: Trypanosoma cruzi proliferation inhibition. inhibition, % at 2.09 µM. shares compounds with T cruzi growth-1. T. cruzi beta-gal in NIH3T3, GalScreen luminescence, 90 h. 21% of 5,600 active;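 active = mean inhibition above about 95%, with at least 55% of replicates also reaching it, limit read from the data; inconclusive = meets just one of the two conditions; inactive = meets neither condition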;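 also: plate controls were neutral control median for no effect and positive control median for full effect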
# NIH3T3 tox: NIH/3T3 (mouse) viability loss; NIH/3T3 viability, CellTiter-Glo ATP luminescence, 90 h; shares compounds with T cruzi growth-1; 14% of 5,600 active; cytotoxicity (signal decrease), % at 8.35 µM;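 active = mean signal decrease across replicates above about 35% based on untreated-well scatter, with enough replicates individually passing, limit read from the data; inconclusive = no rule stated though some were filed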;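 also: 0% = median of neutral control wells and 100% = median of positive control wells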
# NIH3T3 tox 2: NIH/3T3 (mouse) viability loss. shares compounds with T cruzi growth-1. NIH/3T3 viability, CellTiter-Glo ATP luminescence, 90 h. inhibition, % at 24.9 µM. 56% of 5,600 active;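 active = mean loss of cell viability signal at or above a set limit, and enough replicates individually reaching it; inconclusive = meets only the mean limit or only the replicate share; inactive = meets neither condition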;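 also: 0% = median of neutral control wells and 100% = median of positive control wells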
# * = called active by the depositor; ? = inconclusive; nt = no result shown. This is one part of a sample in which hits are shown more often than they occur.
SMILES,T cruzi growth-1,GASC1 inh,IDH1 R132H inh,T cruzi growth-2,T cruzi growth-3,NIH3T3 tox,NIH3T3 tox 2
CNC(=O)CN(c1ccc(C)cc1)S(=O)(=O)c1ccc(Cl)cc1,nt,nt,0,nt,nt,nt,nt
Cc1ccc(F)cc1NC(=O)CSc1nnnn1-c1ccccc1,nt,nt,0,nt,nt,nt,nt
COc1ccc(Cl)cc1NC(=O)CN(C)S(=O)(=O)c1cc(C)ccc1OC,nt,nt,-1,nt,nt,nt,nt
COc1cccc(S(=O)(=O)N(C)C[C@@H]2Oc3cc(C#CCC(C)C)ccc3S(=O)(=O)N([C@H](C)CO)C[C@@H]2C)c1,68,-1,3,nt,nt,nt,nt
Cc1c(Cl)cccc1NC(=O)C(C)N(c1ccc(Oc2ccccc2)cc1)S(C)(=O)=O (centres undefined),nt,nt,4,nt,nt,nt,nt
Cc1c(NC(=O)COc2cccc3ccccc23)cccc1C(=O)O,nt,nt,0,nt,nt,nt,nt
COc1ccc(CN(C)C[C@H]2Oc3ccc(NC(=O)Nc4cccc5ccccc45)cc3C(=O)N([C@@H](C)CO)C[C@H]2C)cc1,62,-3,0,nt,nt,nt,nt
C[C@@H]1CCCCO[C@@H](CN(C)C(=O)Nc2ccc(C(F)(F)F)cc2)[C@H](C)CN([C@@H](C)CO)C(=O)c2cc(NC(=O)Cc3ccccc3)ccc2O1,122*,1,nt,108*,93,26,43*
COc1ccc(-c2ccc3c(c2)O[C@@H](CN(C)Cc2cccnc2)[C@@H](C)CN([C@@H](C)CO)S3(=O)=O)cc1,nt,0,2,nt,nt,nt,nt
COc1cccc(S(=O)(=O)Nc2ccc3c(c2)[C@H]2C[C@H](CC(=O)NCc4cccc(F)c4)O[C@@H](CO)[C@H]2O3)c1,?,-2,-1,82,12,-10,-12
Cc1cccc(-c2ccc([C@@H]3[C@@H](CO)N4CCCCN(S(=O)(=O)c5cccc(C)c5)C[C@H]34)cc2)c1,90,-1,nt,nt,nt,nt,nt
COC(=O)c1cc(OC)c(OC)cc1NC(=O)COc1ccccc1,nt,nt,0,nt,nt,nt,nt
O=C(O)CCc1ccc(-c2cccs2)n1-c1cccc(C(F)(F)F)c1,nt,nt,3,nt,nt,nt,nt
C[C@H](CO)N1C[C@H](C)[C@@H](CN(C)Cc2ccccc2)Oc2ccc(NS(=O)(=O)c3ccc(F)cc3)cc2CC1=O,109*,15,0,96*,44,3,0
Cc1ccc(S(=O)(=O)Nc2ccc3c(c2)C(=O)N([C@H](C)CO)C[C@H](C)[C@H](CN(C)S(=O)(=O)c2ccccc2)OCCCC[C@H](C)O3)cc1,113*,0,1,113*,39,-1,-5
CC(=O)C(C#N)C(=O)Nc1ccc(OC(F)(F)F)cc1 (centres undefined),nt,nt,2,nt,nt,nt,nt
COc1ccc(Cl)cc1NC(=S)NCCCn1nc(C)c(Br)c1C,nt,nt,0,nt,nt,nt,nt
Cc1ccc(-n2c(SCC(=O)NCC3CCCO3)nc3sc(C)c(C)c3c2=O)cc1C (centres undefined),nt,nt,-1,nt,nt,nt,nt
CCCc1cc(=O)n2[nH]c(NCc3cccc([N+](=O)[O-])c3)nc2n1,nt,nt,0,nt,nt,nt,nt
C/C=C/c1ccc([C@H]2[C@@H](CO)N(c3nc(CC)cs3)[C@H]2CNC(C)C)cc1,98*,-1,nt,98*,59,18,103*
O=C(C[C@@H]1C[C@H]2c3cc(NS(=O)(=O)c4ccccc4)ccc3O[C@H]2[C@H](CO)O1)N1CCCCC1,104*,6,7,59,36,24,40*
CC(C)C#Cc1ccc2c(c1)O[C@@H](CN(C)Cc1ccccn1)[C@H](C)CN([C@H](C)CO)S2(=O)=O,76,nt,-4,nt,nt,nt,nt
CC1(C)CC[C@]2(C(=O)O[C@@H]3O[C@H](CO)[C@@H](O)[C@H](O)[C@H]3O)CC[C@]3(C)C(=CCC4[C@@]5(C)C[C@@H](O)[C@H](O)[C@@](C)(COC(=O)c6cc(O)c(O)c(O)c6)C5[C@H](O)C[C@]43C)[C@@H]2C1 (some centres undefined),nt,nt,-1,nt,nt,nt,nt
O=C(CSc1ncnc2sc3c(c12)CCC3)Nc1cccc(-c2nc3ccccc3s2)c1,nt,nt,0,nt,nt,nt,nt
Cc1ccc(-c2ccc3c(c2)O[C@H](CN(C)Cc2ccc(F)cc2)[C@H](C)CN([C@@H](C)CO)S3(=O)=O)cc1,97*,-1,1,106*,?,19,69*
SMILES,T cruzi growth-1,GASC1 inh,IDH1 R132H inh,T cruzi growth-2,T cruzi growth-3,NIH3T3 tox,NIH3T3 tox 2
O=C(CCN1CCCCC1)N1N=C(c2ccc(Cl)cc2)CC1c1ccco1 (centres undefined),nt,nt,0,nt,nt,nt,nt
COc1ccccc1NC(=O)N[C@H]1CC[C@H](CCn2cc(-c3ccccc3)nn2)O[C@@H]1CO,29,0,0,nt,nt,nt,nt
Cn1nc(CC(=O)Nc2ccc(OC(=O)c3ccccc3)cc2)c2ccccc2c1=O,nt,nt,1,nt,nt,nt,nt
Cc1ccc(C)c(NC(=O)CSc2nnc(-c3ccncc3)n2-c2ccc(F)cc2)c1,nt,nt,0,nt,nt,nt,nt
CC(C)CC#Cc1ccc2c(c1)O[C@H](CN(C)C(=O)Cc1ccccc1)[C@H](C)CN([C@H](C)CO)S2(=O)=O,125*,0,0,94,74,-13,106*
COc1ccc(CCNC(=O)c2c(-c3c(F)cccc3Cl)noc2C)cc1OC,nt,nt,0,nt,nt,nt,nt
CCCC#Cc1ccc2c(c1)O[C@H](CN(C)Cc1cccnc1)[C@H](C)CN([C@H](C)CO)S2(=O)=O,115*,1,6,106*,74,53*,31*
C[C@@H]1CN([C@H](C)CO)S(=O)(=O)c2ccc(-c3ccc(F)cc3)cc2O[C@@H]1CN(C)C(=O)C1CCCCC1,108*,-1,nt,103*,92,28,102*
C[C@@H]1CN([C@@H](C)CO)C(=O)c2cc(C#CCc3ccccc3)cnc2O[C@@H]1CN(C)Cc1ccc(C(=O)O)cc1,nt,-2,1,nt,nt,nt,nt
C[C@H]1CCCCO[C@H](CN(C)Cc2ccc3c(c2)OCO3)[C@@H](C)CN([C@@H](C)CO)C(=O)c2cc(NC(=O)Nc3ccccc3)ccc2O1,81,0,nt,nt,nt,nt,nt
COc1cccc(C(=O)Nc2ccc3c(c2)OC[C@H](C)N(CCc2ccccc2)C[C@@H](C)[C@H](OC)CN(C)C3=O)c1,108*,2,0,101*,71,8,10
COc1ccc(-c2cc(C(F)(F)F)nc(SCC(=O)Nc3ccc(Cl)cc3Cl)n2)cc1,nt,nt,0,nt,nt,nt,nt
C[C@H](CO)N1C[C@H](C)[C@H](CN(C)Cc2ccc(Cl)c(Cl)c2)Oc2ccc(NC(=O)Nc3cccc4ccccc34)cc2CC1=O,79,-1,-3,nt,nt,nt,nt
O=S(=O)(c1ccccc1)c1nc(-c2ccccc2)oc1NCC1CCCO1 (centres undefined),nt,nt,0,nt,nt,nt,nt
C[C@H]1CN([C@@H](C)CO)C(=O)Cc2cc(NS(=O)(=O)c3ccc(Cl)cc3)ccc2O[C@@H]1CN(C)Cc1ccccc1,102*,0,0,104*,50,-15,83*
Cc1noc(C)c1S(=O)(=O)N(C)C[C@@H]1OCCCC[C@@H](C)Oc2ccc(NS(=O)(=O)c3ccc(F)cc3)cc2C(=O)N([C@@H](C)CO)C[C@@H]1C,56,0,2,nt,nt,nt,nt
COc1ccc(C(=O)CSc2nnc(-c3ccc(OC)c(OC)c3)n2-c2ccc(C)cc2)cc1,nt,nt,1,nt,nt,nt,nt
Cc1ccc(S(=O)(=O)N(C)C[C@H]2OCCCC[C@H](C)Oc3ccc(NS(=O)(=O)c4ccccc4)cc3C(=O)N([C@@H](C)CO)C[C@@H]2C)cc1,122*,0,nt,105*,50,3,5
CN(C)C(=O)c1cccc(-c2ccc([C@@H]3[C@@H](CO)N4CCCCN(S(C)(=O)=O)C[C@@H]34)cc2)c1,99*,-1,nt,?,-24,-7,14
C[C@H]1CN([C@@H](C)CO)C(=O)Cc2cc(N(C)C)ccc2O[C@H]1CN(C)Cc1ccc2c(c1)OCO2,1,2,-6,nt,nt,nt,nt
O=C(Nc1ccccc1F)N1CCCCN2[C@H](CO)[C@@H](c3ccc(C#Cc4cccnc4)cc3)[C@@H]2C1,99*,5,nt,108*,90,21,55*

# Source: PubChem BioAssay
